The values below come from ChEMBL document CHEMBL2424657, “Identification of the KDM2/7 histone lysine demethylase subfamily inhibitor and its antiproliferative activity” (J Med Chem, 2013).

Calls of active or inactive are those of the source. No cut-off for these calls is given here. Where only a bound is given, the exact number is not on record here.

Test [1] relates to HeLa. As to the kind of experiment: Cell cycle arrest in human HeLa cells assessed as reduction in G2/M phase after 24 hrs by FACS analysis. In kind it is functional, cell-based. In a few lines:
(§1)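 HeLa or KYSE150 cells (5×10^5) were exposed for 24 h to 10 or 100 μM in RPMI 1640 with 10% FBS, then trypsinized. Cells were fixed in ice-cold 70% ethanol, PBS-washed and stained with propidium iodide (10 μg/mL) plus RNase A (0.2 mg/mL) for 30 min at 25 °C. Phase distribution was read by flow cytometry.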
Background: Flow cytometry measures light scatter and fluorescence of single cells or particles in a stream.

Test [2] deals with T1, Lysine-specific demethylase 7A/7B (Homo sapiens) (UniProt Q9UPP1+Q6ZMT4). As to the kind of experiment: Inhibition of KDM7A/7B in human KYSE-150 cells assessed as H3K27me2 level at GI50 after 24 hrs by Western blot analysis. The format is cell-based. The procedure, abridged:
(§2)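 Cells (5×10^5) were treated for 24 h in OPTI-MEM and lysed in SDS buffer. Equal protein amounts, set by Bradford assay, were resolved on 4–20% SDS-PAGE and blotted. Blots were probed with anti-H3K27me2 (1:1000) and anti-H3 (1:100000) as loading reference, detected with an HRP secondary antibody, and visualized by ECL.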
For orientation: In western blotting, separated proteins are transferred to a membrane and probed.

Test [3] concerns HeLa. Description: Cell cycle arrest in human HeLa cells assessed as increase in G0/G1 phase after 24 hrs by FACS analysis. The format is functional, cell-based. In a few lines:
as §1

The test system of the next test is N2a. Description: Growth inhibition of mouse N2A cells after 48 hrs by MTT assay. The format is functional. The procedure, abridged:
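Cells were seeded at 5000/well in RPMI 1640 with 10% FBS and allowed to attach overnight, then exposed for 48 h at 37 °C in 5% CO2. MTT was added for 3 h, and the dye was solubilized in HCl–2-propanol and read at 560 nm (reference 750 nm).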

A short description of test [4]: Cell cycle arrest in human KYSE-150 cells assessed as increase in G0/G1 phase after 24 hrs by FACS analysis. In kind it is functional, cell-based. The procedure, abridged: as §1
The target in test [5] is Lysine-specific demethylase 7A/7B (Mus musculus) (UniProt Q3UWM4+Q80TJ7). Description: Inhibition of KDM7A/7B in mouse N2a cells assessed as H3K27me2 level after 24 hrs by Western blot analysis. The format is cell-based. The procedure, abridged: as §2
Test [6] addresses Lysine-specific demethylase 6A (Homo sapiens, UniProt O15550). As to the kind of experiment: Inhibition of human recombinant KDM6A after 120 mins.
Test [7] addresses T1, Lysine-specific demethylase 7A/7B (Homo sapiens). As to the kind of experiment: Inhibition of KDM7A/7B in human HeLa cells assessed as H3K27me2 level at GI50 after 24 hrs by Western blot analysis. The format is cell-based. The procedure, abridged:
as §2

T1 sequence (Q6ZMT4 whole entry, looked up): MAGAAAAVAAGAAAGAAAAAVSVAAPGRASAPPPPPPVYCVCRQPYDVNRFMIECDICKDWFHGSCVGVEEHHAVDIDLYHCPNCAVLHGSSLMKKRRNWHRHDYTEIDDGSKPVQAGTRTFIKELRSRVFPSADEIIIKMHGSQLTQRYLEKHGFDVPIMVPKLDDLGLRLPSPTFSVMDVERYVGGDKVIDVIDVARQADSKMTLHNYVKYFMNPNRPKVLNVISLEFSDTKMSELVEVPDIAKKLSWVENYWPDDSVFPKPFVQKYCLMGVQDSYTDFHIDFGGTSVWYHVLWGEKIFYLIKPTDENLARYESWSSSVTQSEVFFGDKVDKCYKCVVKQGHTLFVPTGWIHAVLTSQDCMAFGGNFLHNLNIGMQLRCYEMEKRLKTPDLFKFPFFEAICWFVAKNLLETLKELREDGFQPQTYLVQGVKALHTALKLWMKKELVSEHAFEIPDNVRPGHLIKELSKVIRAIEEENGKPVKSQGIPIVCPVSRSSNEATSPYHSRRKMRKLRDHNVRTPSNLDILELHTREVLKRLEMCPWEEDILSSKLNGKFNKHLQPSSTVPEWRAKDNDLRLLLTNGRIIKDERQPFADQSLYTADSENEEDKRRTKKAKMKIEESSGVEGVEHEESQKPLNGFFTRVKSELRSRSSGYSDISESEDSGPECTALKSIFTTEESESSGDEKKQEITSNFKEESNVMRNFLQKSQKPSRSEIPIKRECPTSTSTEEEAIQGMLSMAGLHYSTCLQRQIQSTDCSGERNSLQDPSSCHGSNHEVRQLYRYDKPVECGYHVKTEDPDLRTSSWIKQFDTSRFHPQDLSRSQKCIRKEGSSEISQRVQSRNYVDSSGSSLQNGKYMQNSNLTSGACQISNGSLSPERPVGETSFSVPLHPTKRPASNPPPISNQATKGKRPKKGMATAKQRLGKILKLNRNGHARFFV
T1 sequence (Q9UPP1 whole entry, looked up): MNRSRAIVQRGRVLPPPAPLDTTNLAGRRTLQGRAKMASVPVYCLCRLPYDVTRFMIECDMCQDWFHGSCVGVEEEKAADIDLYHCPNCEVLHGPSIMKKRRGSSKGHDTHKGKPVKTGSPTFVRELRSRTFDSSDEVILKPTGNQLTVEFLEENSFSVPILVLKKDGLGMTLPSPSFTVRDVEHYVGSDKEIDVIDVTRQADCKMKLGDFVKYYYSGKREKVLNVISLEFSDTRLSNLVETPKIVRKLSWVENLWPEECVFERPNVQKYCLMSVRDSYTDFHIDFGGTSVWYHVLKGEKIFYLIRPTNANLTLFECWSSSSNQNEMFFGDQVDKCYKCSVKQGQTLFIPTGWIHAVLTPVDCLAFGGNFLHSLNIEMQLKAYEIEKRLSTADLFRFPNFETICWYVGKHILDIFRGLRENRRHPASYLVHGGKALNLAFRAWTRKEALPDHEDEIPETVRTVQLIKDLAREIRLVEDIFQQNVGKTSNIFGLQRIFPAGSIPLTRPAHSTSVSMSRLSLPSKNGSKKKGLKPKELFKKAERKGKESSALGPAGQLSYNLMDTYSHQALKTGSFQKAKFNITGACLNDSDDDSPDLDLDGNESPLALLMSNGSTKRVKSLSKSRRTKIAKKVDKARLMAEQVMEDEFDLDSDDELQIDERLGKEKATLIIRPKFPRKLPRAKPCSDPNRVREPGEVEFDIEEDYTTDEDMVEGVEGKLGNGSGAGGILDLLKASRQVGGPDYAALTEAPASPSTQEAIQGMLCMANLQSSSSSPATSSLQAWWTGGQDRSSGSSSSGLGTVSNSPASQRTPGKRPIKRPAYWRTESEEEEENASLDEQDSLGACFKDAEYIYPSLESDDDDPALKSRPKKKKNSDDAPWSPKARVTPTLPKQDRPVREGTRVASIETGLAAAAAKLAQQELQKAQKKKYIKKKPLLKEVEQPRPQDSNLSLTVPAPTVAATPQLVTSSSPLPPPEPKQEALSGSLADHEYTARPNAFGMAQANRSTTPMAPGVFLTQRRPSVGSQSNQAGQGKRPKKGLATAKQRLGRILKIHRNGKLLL
Chain of Lysine-specific demethylase 7A/7B (Mus musculus) (Q3UWM4 whole entry, looked up): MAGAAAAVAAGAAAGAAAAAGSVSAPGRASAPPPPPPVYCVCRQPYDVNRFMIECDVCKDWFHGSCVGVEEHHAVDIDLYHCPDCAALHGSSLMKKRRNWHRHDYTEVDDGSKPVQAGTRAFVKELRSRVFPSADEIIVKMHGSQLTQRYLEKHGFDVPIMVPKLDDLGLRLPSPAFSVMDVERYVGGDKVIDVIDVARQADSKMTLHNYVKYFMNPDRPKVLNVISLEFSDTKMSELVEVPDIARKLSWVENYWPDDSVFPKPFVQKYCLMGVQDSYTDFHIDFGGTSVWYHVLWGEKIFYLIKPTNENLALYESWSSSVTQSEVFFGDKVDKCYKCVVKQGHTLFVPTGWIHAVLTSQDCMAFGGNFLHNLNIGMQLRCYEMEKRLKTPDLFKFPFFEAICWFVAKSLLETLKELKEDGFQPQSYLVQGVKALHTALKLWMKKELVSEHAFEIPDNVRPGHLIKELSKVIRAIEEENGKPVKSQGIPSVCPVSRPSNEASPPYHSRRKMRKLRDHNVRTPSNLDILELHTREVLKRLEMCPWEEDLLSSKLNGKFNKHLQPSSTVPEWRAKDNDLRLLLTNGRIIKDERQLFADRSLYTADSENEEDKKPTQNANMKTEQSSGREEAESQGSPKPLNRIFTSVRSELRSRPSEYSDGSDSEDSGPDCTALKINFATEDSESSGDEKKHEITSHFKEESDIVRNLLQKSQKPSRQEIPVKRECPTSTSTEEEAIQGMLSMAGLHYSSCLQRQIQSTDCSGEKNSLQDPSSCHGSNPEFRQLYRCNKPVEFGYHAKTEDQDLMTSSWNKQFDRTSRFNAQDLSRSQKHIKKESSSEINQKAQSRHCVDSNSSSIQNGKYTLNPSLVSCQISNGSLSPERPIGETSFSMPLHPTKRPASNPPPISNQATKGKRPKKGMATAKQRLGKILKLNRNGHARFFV
Chain of Lysine-specific demethylase 7A/7B (Mus musculus) (Q80TJ7 whole entry, looked up): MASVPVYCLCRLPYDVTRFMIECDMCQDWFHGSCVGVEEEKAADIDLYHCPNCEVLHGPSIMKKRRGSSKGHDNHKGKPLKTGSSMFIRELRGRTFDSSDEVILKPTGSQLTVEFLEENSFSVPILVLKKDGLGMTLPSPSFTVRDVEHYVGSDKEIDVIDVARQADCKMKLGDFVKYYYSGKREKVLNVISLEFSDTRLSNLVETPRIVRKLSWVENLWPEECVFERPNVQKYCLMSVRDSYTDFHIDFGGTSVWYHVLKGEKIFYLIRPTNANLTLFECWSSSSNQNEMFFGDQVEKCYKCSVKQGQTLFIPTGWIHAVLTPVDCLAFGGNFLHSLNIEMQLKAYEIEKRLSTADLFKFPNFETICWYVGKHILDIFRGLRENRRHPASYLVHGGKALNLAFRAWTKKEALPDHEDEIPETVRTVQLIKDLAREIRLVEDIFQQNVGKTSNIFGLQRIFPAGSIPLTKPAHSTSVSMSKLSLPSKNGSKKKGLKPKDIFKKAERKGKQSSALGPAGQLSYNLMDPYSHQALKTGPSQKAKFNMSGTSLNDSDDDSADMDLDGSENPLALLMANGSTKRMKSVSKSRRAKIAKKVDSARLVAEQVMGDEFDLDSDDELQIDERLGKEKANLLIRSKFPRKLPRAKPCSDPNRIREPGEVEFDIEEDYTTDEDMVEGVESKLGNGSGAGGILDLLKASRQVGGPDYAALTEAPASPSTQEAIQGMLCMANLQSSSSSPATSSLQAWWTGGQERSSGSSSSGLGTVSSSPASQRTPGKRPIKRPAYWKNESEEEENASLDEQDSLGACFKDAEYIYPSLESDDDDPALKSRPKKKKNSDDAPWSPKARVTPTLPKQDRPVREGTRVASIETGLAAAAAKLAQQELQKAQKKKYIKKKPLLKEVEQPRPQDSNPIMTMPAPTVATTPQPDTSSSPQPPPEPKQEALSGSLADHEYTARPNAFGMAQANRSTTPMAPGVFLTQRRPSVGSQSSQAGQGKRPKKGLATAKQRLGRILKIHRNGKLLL

A word on the GI50: it is the concentration at which growth is held to half of that of the control. Usually IC50 stands for the concentration that gives 50% inhibition. With `O=C(O)CCN(O)C(=O)CCCCCCCCC1CC1`, the Activity entry (in the test with HeLa [1]; in the test on HeLa [3]; in test [4]) was “Dose-dependent effect” each time. Besides, the inhibition result in test [2] and in test [7] was “Active” each time. In the test with N2a, this compound had a GI50 of 86 µM. For the same compound, the inhibition result in test [5] is “Dose-dependent effect”. In addition, in test [6], the IC50 is > 100 µM.
